A number with no mark means an inactive call.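 The calls were made as follows: active = viability at or below 30% in both replicate assays; inconclusive = viability at or below 30% in just one of the two assays; inactive = the rest.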
experiment: HUVEC growth inhibition – cell-based, human, primary screen (AID 575); conditions: HUVEC proliferation, CellTiter-Glo luminescence, 72 h; at 10 µM; active compounds read low;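 also: 100% = median of untreated cell wells with 0.1% DMSO on each plate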
Summary of the method: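 Material: primary human umbilical vein endothelial cells / Schedule: 72 h exposure, 37 °C, 5% CO2, 30 min RT equilibration / Signal: ATP-based CellTiter-Glo luminescent read / Read-out basis: percent of median DMSO-control luminescence / Control set: 32 DMSO-only cell-control wells (high), 32 MePR drug-control wells (low) per plate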

SMILES | viability [%]
O=C(NCCN1CCCCCC1)c1ccc(CS(=O)(=O)c2ccc(Br)cc2)o1 | 86.2
Cc1ccc(S(=O)(=O)NCCOC(=O)Nc2sc(=S)n(C)c2C)cc1 | 90
COc1ccccc1CC(=O)Nc1ccc(OC)c(OC)c1 | 101
CCN(CC)C(=O)C1CCCc2c1[nH]c1ccc(Cl)cc21 (stereo not given) | 67.1
CCOC(=O)N1CCC(NC(=O)C2CCCN(C(=O)c3cc4sccc4n3C)C2)CC1 (stereo not given) | 82.2
CCOC(=O)c1[nH]c(C)c(C(=O)Nc2ccc(Cl)cc2)c1C | 73.3
O=C(NC(=O)c1cccc(F)c1)OC[C@@H]1CCCN2CCCC[C@H]12 | 110
COc1ccccc1-n1c(=O)[nH]c2c(C(N)=O)nc(-c3cccnc3)nc21 | 73.7
CC1(C)CC(=O)c2cnc(NC(=O)Cc3ccc(Cl)cc3)nc2C1 | 96.2
CC(C)(NC(=O)N1CCCC1)c1cccc(C(C)(C)NC(=O)N2CCCC2)c1 | 97.7
COc1ccc(NC(=O)C2CCCN(S(=O)(=O)c3cccc4cccnc34)C2)cc1OC (stereo not given) | 75.4
CCOc1ccc(CCN2C(=O)C3C4C=CC(C4)C3C2=O)cc1OCC (stereo not given) | 97.7
COc1ccc(S(=O)(=O)N2CCN(c3ccc(C)cc3C)CC2)cc1OC | 73.8
O=C(C1CCN(c2nnc(-n3cccc3)s2)CC1)N1CCc2ccccc2C1 | 58.6
CCOc1cc(C2C3=C(CCCC3=O)N(C)C3=C2C(=O)CCC3)cc(Cl)c1O | 105
O=C(OCN1C(=O)c2ccccc2C1=O)C1CCCCC1 | 87.3
Cc1ccc2cccc(SCC(=O)N3CCOCC3)c2n1 | 61
c1ccn2c(SCc3ccc4c(c3)OCCO4)nnc2c1 | 93.8
c1ccc(C(Cc2nc(-c3ccccn3)no2)c2ccccc2)cc1 | 92.8
COC(=O)C(C)Sc1nnc2n(-c3cccc(C)c3)c(=O)c3c4c(sc3n12)CCCC4 (stereo not given) | 86.8

SMILES | viability [%]
Cc1ccc(-c2noc(CN3C(C)CCCC3C)n2)cc1 (stereo not given) | 114
CCn1c(SCC(=O)Nc2ccc(Cl)cc2)nnc1C1CC1 | 84.2
COc1ccc(C2CC(c3ccco3)n3ncnc3N2)cc1 (stereo not given) | 93.1
COc1ccc(NC(=O)c2cc(C3CC3)on2)c(OC)c1 | 86.7
COc1cc(OC)c2c(c1)OC(c1ccc(OC)c(OC)c1)C(O)C2=O (stereo not given) | 112
N#CCCN(Cc1cccnc1)C(=O)Nc1ccc(Cl)c(Cl)c1 | 94.6
O=C(c1cccc(F)c1)N1CCc2ccccc21 | 91.2
COc1ccc(NC(=O)C2CCCCN2S(=O)(=O)c2ccc(F)cc2)cc1 (stereo not given) | 91.4
CCN(CC)C(=O)Cn1ncc2c1-c1ccccc1OC2 | 98.3
Cn1c(=O)oc2cc(S(=O)(=O)NC3CCN(Cc4ccccc4)CC3)ccc21 | 90.9
COCCOC(=O)c1[nH]c2c(c1C)C(=O)CC(c1ccco1)C2 (stereo not given) | 57
COc1ccccc1NC(=O)N(C1CCCC1)C1CCN(C(C)=O)CC1 | 112
COc1cc(C(=O)Nc2cccc(-c3nncn3C)c2)cc(OC)c1OC | 101
CCCCN(CC)CCNC(=O)c1cc2c(C)nc3ccccc3c2o1 | 63.6
Clc1ccc(SCCCCn2ccnc2)cc1 | 102
CCOC(=O)N1CCC(N2C(=O)c3ccccc3C2Nc2cc(Cl)c(OC)cc2OC)CC1 (stereo not given) | 91.6
O=C(Cn1nc(Cc2cccnc2)c2ccccc2c1=O)NCC1CCCO1 (stereo not given) | 99.2
CCn1cc(SCC(=O)NCC2CCCO2)c2ccccc21 (stereo not given) | 102
Cc1noc(C)c1S(=O)(=O)N1CCN(Cc2ccc3c(c2)OCO3)CC1 | 96.7
CCOC(=O)c1ccc(N2Cc3cc(C)c(C)cc3C2)cc1O | 108

— PubChem BioAssay
